# NPY1 pot ag = potentiators or agonists of human neuropeptide Y receptor Y1. actives 0.37% (n = 220,000). activation, % at 3.6 µM. NPY-Y1 expressing cells, potentiator/agonist activation. P25929; in the data active means activation above about 33%, passing the limit was not always enough;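 further: cells stimulated with NPY at EC10 then isoproterenol at EC100; 0% = low agonist plus stimulus and 100% = saturating agonist plus stimulus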
# Target sequence (P25929 whole entry, looked up): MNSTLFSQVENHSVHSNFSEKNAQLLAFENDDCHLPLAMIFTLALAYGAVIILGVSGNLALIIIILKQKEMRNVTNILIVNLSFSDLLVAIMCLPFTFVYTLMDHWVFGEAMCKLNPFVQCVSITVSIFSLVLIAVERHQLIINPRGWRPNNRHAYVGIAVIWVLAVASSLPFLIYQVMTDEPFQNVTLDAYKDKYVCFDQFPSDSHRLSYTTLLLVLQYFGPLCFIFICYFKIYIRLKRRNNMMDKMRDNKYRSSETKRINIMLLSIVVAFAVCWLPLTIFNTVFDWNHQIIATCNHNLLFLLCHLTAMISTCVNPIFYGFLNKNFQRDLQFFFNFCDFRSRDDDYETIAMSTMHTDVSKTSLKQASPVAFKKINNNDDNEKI
# NPY-Y1 antag = blocks the human neuropeptide Y Y1 receptor. actives 1% (n = 200,000). HEK293-CNG Y1 cells, membrane potential fluorescence; NPY at EC95, then isoproterenol. P25929. inhibition, % at 3.6 µM;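 active means inhibition above the campaign mean inhibition of all tested compounds plus 3 SD, cut at about 20% in these data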;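 further: 0% = DMSO wells given NPY plus isoproterenol and 100% = isoproterenol alone without NPY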
#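 Test system: HEK293 cells co-expressing NPY Y1 receptor and cyclic-nucleotide gated channel; Also added: NPY (25 nM), isoproterenol (1 µM), Ro 20-1724 (25 µM); Compound dosing: one concentration, 3.6 µM, in 0.4% DMSO; Timing: dye 3 h, compound 60 min room temperature, stimulation 45 min; Technique: Membrane-potential fluorescent dye readout.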
# EP2 antag = blocks the human prostaglandin E2 receptor EP2; C6 glioma cells expressing human EP2, cAMP TR-FRET; cells stimulated with saturating PGE2; AID 1422; P43116; actives 0.52% (n = 260,000); inhibition, % at 25 µM;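 active means percent inhibition above 40 after rounding to a whole number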;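 further: rat C6 glioma host cells with rolipram phosphodiesterase inhibitor present; the protocol text gives 20 µM as final concentration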
# NPY-Y2 PAM-ag = potentiators or agonists of human neuropeptide Y receptor Y2; P49146; cells expressing NPY-Y2, potentiator/agonist read-out; activation, % at 3.6 µM; actives 0.45% (n = 220,000); AID 1359; in the data active means activation above about 27%;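 further: cells stimulated with NPY near EC25 plus isoproterenol at EC100; 0% = vehicle plus submaximal agonist and 100% = vehicle plus saturating agonist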
# NPY Y2 blocker = antagonists of human neuropeptide Y receptor Y2; NPY-Y2 expressing cells, antagonist mode; inhibition, % at 2.7 µM; actives 0.99% (n = 140,000); AID 793; in the data active means inhibition above about 17%;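 further: 0% = vehicle with agonist challenge and 100% = reference antagonist with challenge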
# EP2 mod = modulates human prostaglandin E2 receptor EP2 signaling; EP2-expressing cells, cAMP HTRF FRET, PGE2 co-stimulation; induction, % at 25 µM; actives 0.83% (n = 260,000); AID 940;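 active means compounds whose cAMP rise, as percent of the full-agonist control response, exceeds 60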;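 further: rat C6 glioma line stably carrying human EP2 under a CMV promoter; the protocol text gives 20 µM as final concentration; 100% = response of wells given 1 µM PGE2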
# NPY-Y1 pot conf = human NPY-Y1 potentiation or agonism, confirmation; actives 20% (n = 280); shares compounds with NPY1 pot ag; cell-based NPY-Y1 potentiator/agonist assay; AID 1546; activation, % at 3.6 µM; in the data active means activation above about 45%;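 further: cells challenged with NPY at its EC10 plus isoproterenol stimulus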
# NPY-Y2 counter = potentiates or activates NPY-Y2, counter-screen for NPY-Y1 hits | activation, % at 3.6 µM | actives 20% (n = 280) | shares compounds with NPY1 pot ag | HEK293-CNG cells, membrane-potential fluorescence (FLIPR), 1536-well | AID 1649; in the data active means activation above about 33%
# NPY-Y1 agonist = counter-screen for NPY-Y1 potentiators: agonists of human NPY-Y1; shares compounds with NPY1 pot ag; actives 50% (n = 280); HEK293 Y1-CNGC, membrane potential fluorescence, agonist mode; activation, % at 3.6 µM;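 active means percent activation above the mean of DMSO-only control wells plus 3 SD of those wells, cut at about 18% in these data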;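 further: cells challenged with isoproterenol plus Ro 20-1724 with no NPY in test wells; Y1 agonism lowers isoproterenol-driven cAMP and reduces probe fluorescence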
# NPY-Y2 agonist = activates human NPY-Y2, counter-screen for NPY-Y1 hits. HEK293 Y2-CNGC, membrane potential fluorescence, agonist mode. actives 67% (n = 280). shares compounds with NPY1 pot ag. activation, % at 3.6 µM;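 active means activation above the solvent-only control wells' mean plus 3 SD, cut at about 11% in these data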;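 further: 0% = DMSO with isoproterenol and 100% = 40 nM NPY maximal response; agonism lowers cAMP so well fluorescence drops in active wells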
# CNGC counter = CNG channel inhibition, counter-screen for NPY-Y1 potentiators | actives 42% (n = 280) | shares compounds with NPY1 pot ag | inhibition, % at 3.6 µM | HEK293-CNG parental, isoproterenol cAMP, membrane potential fluorescence;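 active means inhibition above the mean of stimulated solvent-only control wells plus 3 SD, cut at about 22% in these data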;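 further: 0% = isoproterenol-stimulated DMSO wells and 100% = unstimulated DMSO wells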
# * marks the source's active call; other numbers are inactive results; x = no result shown. The list is not random: actives were taken first. Their share in the collection is about 2.8%.
SMILES,NPY1 pot ag,NPY-Y1 antag,EP2 antag,NPY-Y2 PAM-ag,NPY Y2 blocker,EP2 mod,NPY-Y1 pot conf,NPY-Y2 counter,NPY-Y1 agonist,NPY-Y2 agonist,CNGC counter
CC(C)(C)Nc1nc(Cl)nc(N(C#N)CN2C(=O)c3ccccc3S2(=O)=O)n1,65*,-2,11,9,x,-34,46*,28,39*,29*,22*
Cc1ccc(-c2nnc(-c3ccc(NC(=O)Cc4cccs4)cc3)o2)cc1,50*,3,12,0,0,16,-22,-9,-13,3,0
O=C(CN1c2ccccc2Sc2ccccc21)NNC(=O)Nc1cccc(Cl)c1,50*,x,10,9,x,-22,48*,30,45*,36*,40*
COc1cc2c3c(c1)c(N=NC(N)=S)c(O)n3C(C)(C)C=C2C,55*,x,5,24,x,18,74*,61*,47*,60*,54*
Cn1c(CSCc2ccc(Cl)cc2Cl)n[nH]c1=S,65*,0,13,-16,x,-5,-3,2,0,7,-9
Cc1cnc(C(=O)Nc2cccnc2N2CCOCC2)cn1,x,x,12,x,x,-5,x,x,x,x,x
CN(C(=O)c1ccncc1)c1ccccc1,17,x,6,-26,x,19,x,x,x,x,x
COc1ccc(C(=O)NC(=S)Nc2ccc(O)c(-c3nc4cc(C)ccc4o3)c2)cc1Cl,x,x,17,x,x,-21,x,x,x,x,x
COc1ccc(C2CCN(Cc3ccncc3)CC2)cc1,x,x,x,x,x,-35,x,x,x,x,x
COc1ccc(C)cc1N=Nc1ccc(O)c2ncccc12,47*,-10,10,20,x,37,49*,42*,57*,53*,51*
CCc1c(C)sc2nc(C(C)C)n3c(=O)n(Cc4cccnc4)nc3c12,x,x,x,x,x,19,x,x,x,x,x
CCCCCCCCCCCCCCCCn1cc[n+](CC(C)=O)c1,58*,-4,7,23,x,-41,58*,25,38*,19*,28*
COc1ccc(C2(NC(=O)CCn3ncc4ccccc43)CCCC2)cc1,x,x,x,x,x,4,x,x,x,x,x
O=[N+]([O-])c1cc(S(=O)(=O)Nc2cccc(Cl)c2)ccc1N/N=C/c1ccc(N2CCOCC2)cc1,66*,x,8,-6,x,14,53*,61*,44*,61*,47*
Cc1sc2nc(C)n3c(=O)n(CC(=O)NC4CCCC4)nc3c2c1C,x,x,8,x,x,-18,x,x,x,x,x
Cc1ccc(S(=O)(=O)N(CC(=O)Nc2ccccc2-c2ccccc2)c2ccc(C)cc2C)cc1,-22,0,2,-2,-2,17,x,x,x,x,x
Cc1ccc(O)c(-c2cc3ccccc3[nH]2)c1,47*,-11,9,26,-5,-25,38,32,38*,42*,31*
CCOC(=O)C(C)(C)N(Cc1cccc(C)c1)S(=O)(=O)c1ccc(Cl)c([N+](=O)[O-])c1,66*,-9,9,27,-3,16,34,29,39*,31*,46*
COc1cc(NC(=O)c2cc3cccc(OC)c3oc2=O)ccc1S(=O)(=O)N1CCOCC1,x,x,10,x,x,7,x,x,x,x,x
